Legend:
[1] = target: Activated CDC42 kinase 1 (Homo sapiens) (UniProt Q07912); assay: Inhibition of human recombinant ACK at 40 nM related to control ULK1
Summary of the method: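 Radiometric activity assays in a panel of 327 human recombinant kinases, each run in duplicate at one inhibitor concentration. Activity remaining is expressed as percent of vehicle control, and percent inhibition is calculated as 100% minus percent activity remaining.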

[2] = target: Cyclin-dependent kinase 4 (Homo sapiens) (UniProt P11802); assay: Inhibition of human recombinant CDK4 at 500 nM in presence of ATP by radiometric assay relative to control
[3] = target: Ribosomal protein S6 kinase alpha-3 (Homo sapiens) (UniProt P51812); assay: Inhibition of human recombinant RSK2 at 500 nM in presence of ATP by radiometric assay relative to control
[4] = target: Serine/threonine-protein kinase VRK2 (Homo sapiens) (UniProt Q86Y07); assay: Inhibition of human recombinant VRK2 at 500 nM related to control ULK1
[5] = target: T1, Tyrosine-protein kinase TXK (Homo sapiens) (UniProt P42681); assay: Inhibition of human recombinant TXK at 15 nM related to control ULK1
T1 sequence (whole entry): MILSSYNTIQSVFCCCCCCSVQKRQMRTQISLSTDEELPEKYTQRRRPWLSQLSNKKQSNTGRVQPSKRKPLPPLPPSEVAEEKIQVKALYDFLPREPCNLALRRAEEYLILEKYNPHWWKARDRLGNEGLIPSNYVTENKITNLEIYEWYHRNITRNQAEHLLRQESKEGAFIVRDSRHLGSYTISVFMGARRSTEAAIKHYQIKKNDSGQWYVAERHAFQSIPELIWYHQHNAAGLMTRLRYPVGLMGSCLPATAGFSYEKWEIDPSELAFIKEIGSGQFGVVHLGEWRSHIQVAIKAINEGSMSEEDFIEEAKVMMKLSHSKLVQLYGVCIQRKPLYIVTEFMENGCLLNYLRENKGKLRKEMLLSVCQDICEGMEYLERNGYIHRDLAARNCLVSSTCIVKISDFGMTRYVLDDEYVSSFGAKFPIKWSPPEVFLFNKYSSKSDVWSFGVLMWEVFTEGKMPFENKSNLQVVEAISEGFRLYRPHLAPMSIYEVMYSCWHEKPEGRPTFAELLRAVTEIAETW

[6] = target: T2, Serine/threonine-protein kinase D3 (Homo sapiens) (UniProt O94806); assay: Inhibition of human recombinant PKD3 at 15 nM related to control ULK1
T2 sequence (whole entry): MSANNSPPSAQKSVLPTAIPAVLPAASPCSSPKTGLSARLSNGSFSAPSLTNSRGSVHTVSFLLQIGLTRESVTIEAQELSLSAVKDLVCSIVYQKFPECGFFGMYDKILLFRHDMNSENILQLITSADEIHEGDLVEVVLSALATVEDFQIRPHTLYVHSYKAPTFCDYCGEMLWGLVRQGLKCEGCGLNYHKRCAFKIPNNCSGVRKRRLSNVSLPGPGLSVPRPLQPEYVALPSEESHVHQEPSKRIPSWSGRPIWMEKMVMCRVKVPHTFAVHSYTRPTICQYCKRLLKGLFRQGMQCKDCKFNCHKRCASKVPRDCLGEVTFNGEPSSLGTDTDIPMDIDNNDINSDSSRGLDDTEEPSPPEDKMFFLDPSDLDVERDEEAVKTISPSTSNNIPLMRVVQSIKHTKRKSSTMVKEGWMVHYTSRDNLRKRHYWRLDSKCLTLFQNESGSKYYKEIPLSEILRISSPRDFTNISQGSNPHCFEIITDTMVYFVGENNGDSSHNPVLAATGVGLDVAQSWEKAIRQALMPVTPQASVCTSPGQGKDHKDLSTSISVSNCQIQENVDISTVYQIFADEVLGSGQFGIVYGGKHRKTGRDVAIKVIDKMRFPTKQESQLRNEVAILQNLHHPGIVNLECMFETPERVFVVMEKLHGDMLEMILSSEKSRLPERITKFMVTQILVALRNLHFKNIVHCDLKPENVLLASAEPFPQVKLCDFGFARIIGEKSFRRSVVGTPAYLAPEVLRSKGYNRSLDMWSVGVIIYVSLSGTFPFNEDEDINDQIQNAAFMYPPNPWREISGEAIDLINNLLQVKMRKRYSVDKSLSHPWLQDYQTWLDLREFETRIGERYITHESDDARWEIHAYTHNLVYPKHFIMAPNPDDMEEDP

[7] = target: T3, Tyrosine-protein kinase Mer (Homo sapiens) (UniProt Q12866); assay: Inhibition of human recombinant MER at 15 nM related to control ULK1
T3 sequence (whole entry): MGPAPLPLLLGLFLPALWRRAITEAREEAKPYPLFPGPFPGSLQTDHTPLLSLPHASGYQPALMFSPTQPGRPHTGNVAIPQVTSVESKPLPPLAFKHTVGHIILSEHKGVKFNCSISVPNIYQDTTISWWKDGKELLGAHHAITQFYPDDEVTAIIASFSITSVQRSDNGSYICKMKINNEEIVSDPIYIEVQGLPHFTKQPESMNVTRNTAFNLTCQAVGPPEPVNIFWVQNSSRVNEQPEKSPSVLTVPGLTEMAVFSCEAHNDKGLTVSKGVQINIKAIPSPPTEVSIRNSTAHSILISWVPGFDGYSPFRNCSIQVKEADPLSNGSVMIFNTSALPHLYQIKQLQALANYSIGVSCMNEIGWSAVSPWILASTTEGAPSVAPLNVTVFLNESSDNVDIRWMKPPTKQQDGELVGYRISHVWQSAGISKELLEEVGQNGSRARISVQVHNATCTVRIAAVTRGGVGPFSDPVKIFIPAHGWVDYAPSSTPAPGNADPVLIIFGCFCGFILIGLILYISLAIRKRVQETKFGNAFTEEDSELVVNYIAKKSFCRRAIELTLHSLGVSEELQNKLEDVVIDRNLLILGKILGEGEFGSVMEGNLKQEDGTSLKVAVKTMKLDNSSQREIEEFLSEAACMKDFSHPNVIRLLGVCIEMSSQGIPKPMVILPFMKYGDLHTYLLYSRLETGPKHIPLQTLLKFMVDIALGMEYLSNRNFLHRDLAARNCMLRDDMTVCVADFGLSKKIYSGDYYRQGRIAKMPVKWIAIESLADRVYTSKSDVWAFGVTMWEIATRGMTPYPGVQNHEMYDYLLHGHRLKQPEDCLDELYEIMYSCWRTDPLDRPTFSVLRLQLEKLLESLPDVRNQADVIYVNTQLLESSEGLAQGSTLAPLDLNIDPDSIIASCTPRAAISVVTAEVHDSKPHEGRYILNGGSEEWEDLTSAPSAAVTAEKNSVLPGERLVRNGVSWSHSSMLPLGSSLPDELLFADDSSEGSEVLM

[8] = target: Epidermal growth factor receptor (Homo sapiens) (UniProt P00533); assay: Inhibition of human recombinant EGFR at 15 nM in presence of ATP by radiometric assay relative to control
Chain of Epidermal growth factor receptor (Homo sapiens) (P00533 whole entry): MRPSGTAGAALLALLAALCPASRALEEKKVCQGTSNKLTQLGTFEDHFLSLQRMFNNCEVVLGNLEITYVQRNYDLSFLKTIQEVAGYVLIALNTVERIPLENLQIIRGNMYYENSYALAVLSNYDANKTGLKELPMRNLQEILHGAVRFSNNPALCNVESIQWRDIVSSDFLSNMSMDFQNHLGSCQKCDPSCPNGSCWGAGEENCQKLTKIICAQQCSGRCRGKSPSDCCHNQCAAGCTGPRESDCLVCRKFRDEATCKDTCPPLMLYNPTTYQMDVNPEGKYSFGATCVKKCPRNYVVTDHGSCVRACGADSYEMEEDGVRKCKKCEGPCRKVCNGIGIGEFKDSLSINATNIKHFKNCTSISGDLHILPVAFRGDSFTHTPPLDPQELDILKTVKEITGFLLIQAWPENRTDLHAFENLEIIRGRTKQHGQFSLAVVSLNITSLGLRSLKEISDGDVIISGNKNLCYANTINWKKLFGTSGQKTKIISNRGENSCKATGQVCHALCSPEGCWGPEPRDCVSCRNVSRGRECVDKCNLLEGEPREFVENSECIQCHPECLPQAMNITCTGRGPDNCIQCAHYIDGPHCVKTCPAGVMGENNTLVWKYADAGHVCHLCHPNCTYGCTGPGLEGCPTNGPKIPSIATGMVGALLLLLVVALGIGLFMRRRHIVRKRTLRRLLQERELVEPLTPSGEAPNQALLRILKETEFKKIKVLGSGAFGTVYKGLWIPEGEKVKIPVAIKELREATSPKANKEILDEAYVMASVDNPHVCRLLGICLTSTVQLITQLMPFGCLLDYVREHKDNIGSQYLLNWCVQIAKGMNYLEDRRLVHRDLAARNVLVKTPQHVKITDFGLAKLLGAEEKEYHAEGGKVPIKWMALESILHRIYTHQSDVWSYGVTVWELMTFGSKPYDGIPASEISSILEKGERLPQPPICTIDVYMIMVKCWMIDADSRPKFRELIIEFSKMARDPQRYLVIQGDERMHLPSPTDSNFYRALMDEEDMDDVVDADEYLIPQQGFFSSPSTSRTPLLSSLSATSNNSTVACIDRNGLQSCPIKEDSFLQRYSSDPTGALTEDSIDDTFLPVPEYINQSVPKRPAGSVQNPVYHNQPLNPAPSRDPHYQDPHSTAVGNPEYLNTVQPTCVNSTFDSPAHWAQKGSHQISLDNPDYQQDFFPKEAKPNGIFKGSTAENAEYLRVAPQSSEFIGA

Chain of Ribosomal protein S6 kinase alpha-3 (Homo sapiens) (P51812 whole entry): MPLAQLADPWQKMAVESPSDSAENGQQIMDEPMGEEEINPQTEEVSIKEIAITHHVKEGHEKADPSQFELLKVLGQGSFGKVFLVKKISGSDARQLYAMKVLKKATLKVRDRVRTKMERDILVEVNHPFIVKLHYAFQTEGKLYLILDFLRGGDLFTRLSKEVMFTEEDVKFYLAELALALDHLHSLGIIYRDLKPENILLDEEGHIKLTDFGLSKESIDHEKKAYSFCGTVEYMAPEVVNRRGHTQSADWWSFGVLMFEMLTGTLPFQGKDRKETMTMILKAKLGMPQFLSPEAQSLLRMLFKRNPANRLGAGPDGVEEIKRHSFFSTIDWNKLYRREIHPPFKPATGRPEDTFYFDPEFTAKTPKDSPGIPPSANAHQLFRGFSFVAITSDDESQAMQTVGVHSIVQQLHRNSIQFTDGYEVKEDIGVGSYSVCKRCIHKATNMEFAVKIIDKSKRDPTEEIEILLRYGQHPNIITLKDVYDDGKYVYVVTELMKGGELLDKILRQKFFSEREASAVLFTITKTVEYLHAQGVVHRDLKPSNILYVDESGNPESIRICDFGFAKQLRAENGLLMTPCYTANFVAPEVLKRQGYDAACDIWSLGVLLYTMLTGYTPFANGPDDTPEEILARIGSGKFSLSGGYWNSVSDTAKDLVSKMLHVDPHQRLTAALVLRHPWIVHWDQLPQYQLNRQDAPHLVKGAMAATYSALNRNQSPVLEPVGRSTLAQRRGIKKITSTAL
Chain of Serine/threonine-protein kinase VRK2 (Homo sapiens) (Q86Y07 whole entry): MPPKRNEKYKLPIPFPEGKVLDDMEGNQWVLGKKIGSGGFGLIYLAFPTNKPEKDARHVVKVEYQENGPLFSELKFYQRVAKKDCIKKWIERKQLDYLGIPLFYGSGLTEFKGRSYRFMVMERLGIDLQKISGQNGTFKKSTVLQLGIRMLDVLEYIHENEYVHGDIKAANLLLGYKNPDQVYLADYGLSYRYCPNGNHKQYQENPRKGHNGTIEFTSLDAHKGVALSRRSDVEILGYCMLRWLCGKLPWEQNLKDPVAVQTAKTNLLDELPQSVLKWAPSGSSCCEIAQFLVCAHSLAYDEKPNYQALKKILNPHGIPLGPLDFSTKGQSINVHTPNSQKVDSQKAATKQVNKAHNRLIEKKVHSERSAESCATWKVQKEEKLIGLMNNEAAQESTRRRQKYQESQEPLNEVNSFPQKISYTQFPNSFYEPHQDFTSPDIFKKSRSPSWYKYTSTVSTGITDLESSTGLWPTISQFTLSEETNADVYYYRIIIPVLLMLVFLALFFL
Chain of Cyclin-dependent kinase 4 (Homo sapiens) (P11802 whole entry): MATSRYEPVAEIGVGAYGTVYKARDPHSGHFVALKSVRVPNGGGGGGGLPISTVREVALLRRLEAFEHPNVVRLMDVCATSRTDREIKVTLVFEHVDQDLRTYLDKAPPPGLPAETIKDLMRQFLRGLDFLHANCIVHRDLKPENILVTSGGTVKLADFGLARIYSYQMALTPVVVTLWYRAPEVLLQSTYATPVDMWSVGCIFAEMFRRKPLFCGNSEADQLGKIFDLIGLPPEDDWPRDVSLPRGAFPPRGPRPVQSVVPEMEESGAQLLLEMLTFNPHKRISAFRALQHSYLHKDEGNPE
Chain of Activated CDC42 kinase 1 (Homo sapiens) (Q07912 whole entry, looked up): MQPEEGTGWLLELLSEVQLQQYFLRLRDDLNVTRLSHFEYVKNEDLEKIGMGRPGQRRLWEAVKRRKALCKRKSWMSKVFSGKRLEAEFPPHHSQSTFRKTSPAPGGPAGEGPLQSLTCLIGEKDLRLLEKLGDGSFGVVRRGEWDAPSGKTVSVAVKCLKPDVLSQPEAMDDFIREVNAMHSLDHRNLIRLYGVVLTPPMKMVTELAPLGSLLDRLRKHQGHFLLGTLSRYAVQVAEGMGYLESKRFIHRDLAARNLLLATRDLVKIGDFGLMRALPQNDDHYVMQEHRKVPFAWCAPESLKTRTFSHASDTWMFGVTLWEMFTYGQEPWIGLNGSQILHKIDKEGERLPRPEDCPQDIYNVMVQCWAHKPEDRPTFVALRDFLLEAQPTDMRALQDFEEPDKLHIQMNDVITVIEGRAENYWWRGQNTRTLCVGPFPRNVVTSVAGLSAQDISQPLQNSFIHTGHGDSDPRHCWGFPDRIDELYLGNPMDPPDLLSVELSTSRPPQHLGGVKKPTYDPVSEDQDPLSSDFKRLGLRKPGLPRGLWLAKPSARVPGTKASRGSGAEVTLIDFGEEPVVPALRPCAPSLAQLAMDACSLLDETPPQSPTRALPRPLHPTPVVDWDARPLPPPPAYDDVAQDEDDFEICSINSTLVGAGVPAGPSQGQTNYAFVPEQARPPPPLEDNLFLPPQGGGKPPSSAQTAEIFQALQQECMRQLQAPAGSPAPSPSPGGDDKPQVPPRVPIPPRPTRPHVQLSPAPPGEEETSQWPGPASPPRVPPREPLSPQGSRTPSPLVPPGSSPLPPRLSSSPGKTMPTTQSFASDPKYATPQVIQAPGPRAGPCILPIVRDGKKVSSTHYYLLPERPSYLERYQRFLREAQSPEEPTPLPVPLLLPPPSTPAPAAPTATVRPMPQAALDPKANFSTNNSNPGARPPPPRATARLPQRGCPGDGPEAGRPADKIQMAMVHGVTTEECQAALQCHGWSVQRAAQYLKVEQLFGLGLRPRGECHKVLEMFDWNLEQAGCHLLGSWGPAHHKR

O=C(N[C@@H](C1CC1)C(F)(F)F)c1cc(-c2cnn3cc(-c4ccc(F)cc4)cnc23)cs1
fold change (FC) [1]: 0.23

CNC(=O)c1ccccc1Oc1nc(Nc2cc(OC)c(OC)c(OC)c2)ncc1Br
inhibition [2]: 0% | inhibition [3]: 37% | fold change (FC) [4]: 0.31

CC(C)[C@H](NC(=O)c1cc(-c2cnn3cc(-c4ccc(OCCN5CCCCC5)cc4)cnc23)cs1)C(F)(F)F
fold change (FC) [5]: 0.67 | fold change (FC) [6]: 0.08 | fold change (FC) [7]: 0.39 | inhibition [8]: 3%

— ChEMBL document CHEMBL5653631, “A Potent and Selective ULK1 Inhibitor Suppresses Autophagy and Sensitizes Cancer Cells to Nutrient Stress” (iScience, 2018)
